The text below walks through data of ChEMBL document CHEMBL4152221, “Synthesis and structure-activity relationship of furoquinolinediones as inhibitors of Tyrosyl-DNA phosphodiesterase 2 (TDP2)” (Eur J Med Chem, 2018).

Assay [1] addresses T1, Tyrosyl-DNA phosphodiesterase 2 (Homo sapiens, UniProt O95551).
T1 sequence (O95551 whole entry): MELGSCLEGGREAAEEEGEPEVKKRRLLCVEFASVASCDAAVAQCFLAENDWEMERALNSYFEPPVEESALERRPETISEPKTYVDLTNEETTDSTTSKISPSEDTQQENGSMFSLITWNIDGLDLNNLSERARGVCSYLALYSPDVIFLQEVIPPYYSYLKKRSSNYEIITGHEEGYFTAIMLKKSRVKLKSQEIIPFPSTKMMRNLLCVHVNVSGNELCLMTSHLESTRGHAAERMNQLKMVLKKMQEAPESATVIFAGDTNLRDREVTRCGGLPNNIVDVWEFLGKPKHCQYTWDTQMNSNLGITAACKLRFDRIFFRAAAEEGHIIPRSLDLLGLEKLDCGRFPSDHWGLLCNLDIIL
As to the kind of experiment: Inhibition of human TDP2 expressed in TDP2 deficient chicken DT40 whole cell extracts using TY19 DNA as substrate after 15 mins by PAGE analysis. In a few lines: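 Extract from 1×10^7 TDP2-knockout DT40 cells complemented with human TDP2, lysed 15 min on ice, spun at 12000 g for 10 min, stored at -80 °C. TY19 substrate at 1 nM with 5 μg/mL extract, ±inhibitor, 15 min at room temperature in LMP2 buffer. Gel densitometry. IC50 is mean ± SD of ≥3 independent experiments.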

The target of assay [2] is Tyrosyl-DNA phosphodiesterase 1 (Homo sapiens, UniProt Q9NUW8). As to the kind of experiment: Inhibition of recombinant TDP1 (unknown origin) at 111 uM using 5'-[32P]-labeled N14Y as substrate after 15 mins by PAGE analysis. In short, it runs like this: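 5'-32P-labeled N14Y (3'-phosphotyrosyl single-stranded oligo) at 1 nM with 10 pM recombinant TDP1, 15 min at room temperature. Three-fold dilutions up to 111 μM. Gels scanned and quantified by densitometry. Positive control: AM-8-3.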

Assay [3] deals with T1, Tyrosyl-DNA phosphodiesterase 2. Put plainly: Inhibition of recombinant human TDP2 using TY18 (alpha-[32P]-cordycepin-3'-labeled) as substrate after 15 mins by PAGE analysis. In short, it runs like this: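 32P-cordycepin-3'-labeled TY18 substrate at 1 nM with 25 pM recombinant human TDP2, 15 min at room temperature. Buffer: 50 mM Tris-HCl pH 7.5, 80 mM KCl, 5 mM MgCl2, 0.1 mM EDTA, 1 mM DTT, 40 μg/mL BSA, 0.01% Tween 20. Six or eight three-fold dilutions up to 111 μM. Gel densitometry; IC50 is mean ± SD of ≥3 independent experiments. Positive control: SV-163.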

Activity calls are given as the source filed them. No rule for the calls is given here.

Sequence of Tyrosyl-DNA phosphodiesterase 1 (Q9NUW8 whole entry): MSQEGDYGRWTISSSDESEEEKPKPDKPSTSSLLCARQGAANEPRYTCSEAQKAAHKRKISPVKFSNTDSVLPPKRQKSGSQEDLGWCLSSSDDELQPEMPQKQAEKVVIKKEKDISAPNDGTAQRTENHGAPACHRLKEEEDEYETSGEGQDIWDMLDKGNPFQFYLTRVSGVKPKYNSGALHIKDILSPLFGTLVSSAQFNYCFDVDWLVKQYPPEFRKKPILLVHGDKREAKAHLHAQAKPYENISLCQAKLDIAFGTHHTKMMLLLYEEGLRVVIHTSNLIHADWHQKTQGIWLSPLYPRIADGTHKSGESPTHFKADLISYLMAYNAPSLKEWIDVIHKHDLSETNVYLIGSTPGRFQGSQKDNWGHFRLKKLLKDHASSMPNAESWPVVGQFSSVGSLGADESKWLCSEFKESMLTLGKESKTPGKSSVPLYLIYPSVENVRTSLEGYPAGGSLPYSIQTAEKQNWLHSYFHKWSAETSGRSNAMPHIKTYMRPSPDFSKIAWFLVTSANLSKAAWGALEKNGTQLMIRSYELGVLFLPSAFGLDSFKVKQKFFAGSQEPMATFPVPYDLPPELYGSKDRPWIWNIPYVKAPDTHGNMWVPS

What is called IC50 is the point on the concentration scale where inhibition reaches its midpoint. For the compound `Cc1oc2c(c1C(=O)OCCCCCO)C(=O)c1ncccc1C2=O`, the IC50 in assay [1] worked out at 19 µM; in assay [3], 45 µM. The inhibition result in assay [2] was “inactive”.

With `CCOC(=O)c1c(C)oc2c1C(=O)c1cccnc1C2=O`, the figures for the IC50 in assay [1] and in assay [3] were 54 µM and 43 µM, respectively. For the same compound, in assay [2], the inhibition result was “inactive”.

With `Cc1oc2c(c1C(=O)Oc1ccccc1O)C(=O)c1cccnc1C2=O`, the results for the IC50 in assay [1] and in assay [3] were 39 µM and 29 µM, respectively. Further, the inhibition entry in assay [2] was “inactive”.

In the case of `CCNC(=O)c1c(C)oc2c1C(=O)c1cccnc1C2=O`, in assay [2], the inhibition entry was “inactive”. Further, in assay [3], the IC50 was above 111 µM.

Turning to `Cc1oc2c(c1C(=O)Oc1ccc3c(c1)OCO3)C(=O)c1ncccc1C2=O`, the IC50 in assay [1] and in assay [3] was above 111 µM in each case. Moreover, the inhibition entry in assay [2] was “inactive”.

Consider `COP(=O)(OC)Oc1ccc(OC(=O)c2c(C)oc3c2C(=O)c2ncccc2C3=O)cc1`, for which the inhibition entry in assay [2] was “inactive”. Moreover, in assay [3], the IC50 came out at 31 µM.

Consider `CCOC(=O)c1c2c(n(C)c1C)C(=O)c1ncccc1C2=O`, for which the inhibition entry in assay [2] was “inactive”. In assay [3], the IC50 was above 111 µM.

As to `COP(=O)(OC)c1c(C)oc2c1C(=O)c1ncccc1C2=O`, in assay [2], the inhibition result was “inactive”. Besides, the IC50 in assay [3] is above 111 µM.

As to `Cc1oc2c(c1C(=O)Oc1cccc(N)c1)C(=O)c1ncccc1C2=O`, the IC50 in assay [1] turned out to be 12 µM; in assay [3] it was 16 µM. The inhibition result in assay [2] was “inactive”.

On to `C#CCCOC(=O)c1c(C)oc2c1C(=O)c1ncccc1C2=O`, for which the results for the IC50 in assay [1] and in assay [3] were 15 µM and 22 µM, respectively. In addition, the inhibition result in assay [2] is “inactive”.

Consider `Cc1oc2c(c1-c1nc3ccccc3o1)C(=O)c1ncccc1C2=O`, for which the inhibition result in assay [2] is “inactive”. The IC50 in assay [3] was above 111 µM.

Regarding `Cc1oc2c(c1C(=O)Oc1ccccc1NC(=O)OC(C)(C)C)C(=O)c1ncccc1C2=O`, the inhibition entry in assay [2] is “inactive”. Besides, the IC50 in assay [3] amounted to 36 µM.

Regarding `Cc1oc2c(c1C(=O)OCC(O)CO)C(=O)c1ncccc1C2=O` (stereo not drawn), the IC50 in assay [1] came out at 11 µM; in assay [3] it was 20 µM. Also, the inhibition result in assay [2] was “inactive”.

`CCOC(=O)c1n[nH]c2c1C(=O)c1cccnc1C2=O`: the inhibition result in assay [2] was “inactive”. The IC50 in assay [3] is above 111 µM.

With `Cc1cnc2c(c1)C(=O)c1occ(C)c1C2=O`, in assay [2], the inhibition result is “inactive”. The IC50 in assay [3] is above 111 µM.

In the case of `Cc1oc2c(c1C(=O)OCC(=O)O)C(=O)c1ncccc1C2=O`, the IC50 in assay [1] was found to be 37 µM; in assay [3] it was 51 µM. Besides, the inhibition entry in assay [2] was “inactive”.

As for `Cc1oc2c(c1C(=O)Nc1ccccc1)C(=O)c1ncccc1C2=O`, the inhibition result in assay [2] was “inactive”. In addition, the IC50 in assay [3] is above 111 µM.

`Cc1oc2c(c1C(=O)Oc1cccc(NC(=O)OC(C)(C)C)c1)C(=O)c1ncccc1C2=O`: the inhibition entry in assay [2] was “inactive”. The IC50 in assay [3] was 31 µM.

Take `COC(=O)c1c(C)oc2c1C(=O)c1ncccc1C2=O`: the IC50 in assay [1] is 12 µM; in assay [3], 26 µM. Also, the inhibition result in assay [2] was “inactive”.

Consider `Cc1oc2c(c1C(=O)OCCC[n+]1ccc(N(C)C)cc1)C(=O)c1ncccc1C2=O`, for which the values for the IC50 in assay [1] and in assay [3] were 38 µM and 43 µM, respectively. For the same compound, in assay [2], the inhibition result is “inactive”.

As to `COP(=O)(OC)c1c(C)oc2c1C(=O)c1cccnc1C2=O`, the inhibition entry in assay [2] was “inactive”. In assay [3], the IC50 was 99 µM.

With `COc1ccc(NC(=O)c2c(C)oc3c2C(=O)c2ncccc2C3=O)cc1`, the inhibition result in assay [2] is “inactive”. Moreover, the IC50 in assay [3] was above 111 µM.

For `Cc1oc2c(c1C(=O)Oc1ccc(Cl)cc1)C(=O)c1ncccc1C2=O`, the figures for the IC50 in assay [1] and in assay [3] were 7.5 µM and 11 µM, respectively. In assay [2], the inhibition result is “inactive”.

Turning to `Cc1oc2c(c1C(=O)Oc1ccc(NC(=O)OC(C)(C)C)cc1)C(=O)c1ncccc1C2=O`, the inhibition entry in assay [2] is “inactive”. Besides, the IC50 in assay [3] came out at 88 µM.

In the case of `C#Cc1cccc(OC(=O)c2c(C)oc3c2C(=O)c2ncccc2C3=O)c1`, the IC50 in assay [1] was 13 µM; in assay [3], 43 µM. The inhibition result in assay [2] is “inactive”.

Take `CC(=O)c1c(C)oc2c1C(=O)c1ncccc1C2=O`: the values for the IC50 in assay [1] and in assay [3] were 36 µM and 35 µM, respectively. In assay [2], the inhibition result is “inactive”.

With `Cc1oc2c(c1C(=O)Oc1cccc(-c3cn(CCC(=O)O)nn3)c1)C(=O)c1ncccc1C2=O` [listing 1 of 3 here], the IC50 was 28 µM in assay [1] and 50 µM in assay [3].

For the compound `CCNC(=O)c1c(C)oc2c1C(=O)c1ncccc1C2=O`, the inhibition result in assay [2] was “inactive”. The IC50 in assay [3] was above 111 µM.

In the case of `Cc1oc2c(c1C(=O)Oc1cccc(-c3cn(CCC(=O)O)nn3)c1)C(=O)c1ncccc1C2=O` [listing 2 of 3 here], the inhibition result in assay [2] is “inactive”.

For `Cc1oc2c(c1C(=O)Oc1ccc(N)cc1)C(=O)c1ncccc1C2=O`, the inhibition result in assay [2] is “inactive”. For the same compound, the IC50 in assay [3] is 19 µM.

`Cc1oc2c(c1C(=O)OCCC#N)C(=O)c1ncccc1C2=O`: the IC50 in assay [1] was determined as 13 µM; in assay [3], 14 µM. Further, in assay [2], the inhibition result is “inactive”.

With `Cc1oc2c(c1C(=O)Oc1cccnc1)C(=O)c1ncccc1C2=O`, the IC50 in assay [1] stood at 7.7 µM; in assay [3] it was 8.8 µM. The inhibition entry in assay [2] was “inactive”.

As for `Cc1oc2c(c1C(=O)Oc1cccc(-c3cn(CCC(=O)O)nn3)c1)C(=O)c1ncccc1C2=O` [listing 3 of 3 here], the IC50 stood at 13 µM in assay [1] and 22 µM in assay [3].

For the compound `Cc1oc2c(c1C(=O)Oc1cccc(C#N)c1)C(=O)c1ncccc1C2=O`, the half-maximal inhibitory concentration (IC50) was 10 µM in assay [1] and 12 µM in assay [3]. The inhibition entry in assay [2] was “inactive”.

For the compound `CCOC(=O)c1c(C)[nH]c2c1C(=O)c1cccnc1C2=O`, the inhibition result in assay [2] is “inactive”. The IC50 in assay [3] is above 111 µM.

Turning to `Cc1oc2c(c1C(=O)OCCOCCO)C(=O)c1ncccc1C2=O`, the IC50 amounted to 13 µM in assay [1] and 22 µM in assay [3]. Besides, in assay [2], the inhibition result is “inactive”.

`Cc1oc2c(c1C(=O)Oc1ccc(C(=O)c3ccccc3)cc1)C(=O)c1ncccc1C2=O`: the inhibition entry in assay [2] was “inactive”. Further, the IC50 in assay [3] was above 111 µM.

Take `Cc1oc2c(c1C(=O)OCCc1cn(CCC(=O)O)nn1)C(=O)c1ncccc1C2=O`: the IC50 in assay [1] was 16 µM; in assay [3] it was 20 µM. Moreover, the inhibition entry in assay [2] was “inactive”.

With `Cc1oc2c(c1C(=O)Oc1ccc3ccccc3c1)C(=O)c1ncccc1C2=O`, the inhibition result in assay [2] was “inactive”. Moreover, the IC50 in assay [3] was above 111 µM.

Consider `Cc1oc2c(c1C(=O)Oc1ccc(Br)cc1)C(=O)c1ncccc1C2=O`, for which the IC50 in assay [1] was 12 µM; in assay [3], 35 µM. For the same compound, the inhibition result in assay [2] is “inactive”.

On to `C=CC(=O)Nc1cccc(OC(=O)c2c(C)oc3c2C(=O)c2ncccc2C3=O)c1`, for which the inhibition result in assay [2] is “inactive”. Also, in assay [3], the IC50 amounted to 71 µM.

For `Cc1oc2c(c1C(=O)OCCc1cn(CCCO)nn1)C(=O)c1ncccc1C2=O`, the IC50 in assay [1] was 72 µM; in assay [3] it was 66 µM. In addition, in assay [2], the inhibition result is “inactive”.

With `Cc1oc2c(c1C(=O)Nc1ccccc1O)C(=O)c1ncccc1C2=O`, the inhibition entry in assay [2] is “inactive”. For the same compound, the half-inhibitory concentration (IC50) in assay [3] is above 111 µM.

With `Cc1oc2c(c1C(=O)OCCC[n+]1ccccc1)C(=O)c1ncccc1C2=O`, the IC50 in assay [1] was determined as 24 µM; in assay [3] it was 32 µM. In addition, the inhibition result in assay [2] was “inactive”.

For `C=CC(=O)Nc1ccc(OC(=O)c2c(C)oc3c2C(=O)c2ncccc2C3=O)cc1`, in assay [2], the inhibition result is “inactive”. Moreover, the IC50 in assay [3] was 68 µM.

For `Cc1oc2c(c1C(=O)Oc1ccccc1Cl)C(=O)c1ncccc1C2=O`, the results for the IC50 in assay [1] and in assay [3] were 14 µM and 10 µM, respectively. Besides, the inhibition result in assay [2] is “inactive”.

Turning to `Cc1oc2c(c1C(=O)Oc1ccc(OCCCN3CCOCC3)cc1)C(=O)c1ncccc1C2=O`, the inhibition result in assay [2] was “inactive”. The 50% inhibitory concentration (IC50) in assay [3] stood at 51 µM.

For the compound `Cc1oc2c(c1C(=O)Nc1cccc(Cl)c1)C(=O)c1ncccc1C2=O`, in assay [2], the inhibition result was “inactive”. Besides, the IC50 in assay [3] is above 111 µM.

`CCOC(=O)c1n[nH]c2c1C(=O)c1ncccc1C2=O`: the inhibition result in assay [2] is “inactive”. Further, in assay [3], the IC50 was above 111 µM.

Take `Cc1oc2c(c1C(=O)Nc1cccc(Cl)c1)C(=O)c1cccnc1C2=O`: in assay [2], the inhibition result is “inactive”. The IC50 in assay [3] is above 111 µM.

As to `CC(=O)c1c(C)oc2c1C(=O)c1cccnc1C2=O`, the inhibition result in assay [2] was “inactive”. Further, in assay [3], the IC50 is above 111 µM.
